Here are results for two compounds from ChEMBL document CHEMBL1152955, “Synthetic resveratrol aliphatic acid inhibits TLR2-mediated apoptosis and an involvement of Akt/GSK3beta pathway” (Bioorg Med Chem, 2009).

Series [1] relates to HEK293. The series is described as follows: Inhibition of TLR2 expression in human HEK293 cells stably transfected with TLR2 at 10 uM treated for 24 hrs measured after serum deprivation by Western blotting. The format is functional, cell-based. The method in brief: (§1)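 HEK293 and TLR2-stably-transfected HEK293 cells in RPMI-1640 with 10% heat-inactivated FBS, 37 °C, 5% CO2; compound at 0, 10 or 100 uM for 24 h, then serum deprivation for 0, 12 or 24 h. Equal cell numbers lysed in RIPA buffer, 12% SDS-PAGE, nitrocellulose, anti-TLR2 immunoblot with GAPDH antibody, chemiluminescent detection; mean ± SEM of three independent experiments.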
Background: In western blotting, separated proteins are transferred to a membrane and probed.

Series [2] concerns the target Toll-like receptor 2 (Homo sapiens) (UniProt O60603). Kind of series: Inhibition of TLR2-mediated apoptosis in human HEK293 cells stably transfected with TLR2 at 100 uM treated for 24 hrs measured after 12 hrs of serum deprivation by TUNEL assay. The format is cell-based. The method in brief:
(§2)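 With or without 100 uM for 24 h, then serum deprivation 0, 12 or 24 h, in HEK293 or TLR2/HEK293 cells (RPMI-1640, 10% heat-inactivated FBS). Nucleosomal DNA fragmentation detected by in situ TUNEL kit; apoptotic and total cells counted in random fields to give percent apoptotic cells; mean ± SEM of three independent experiments.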

Series [3] in a line: Solubility in water. The format is physicochemical. Particulars: buffer.
The target in series [4] is Toll-like receptor 2 (Homo sapiens) (UniProt O60603). Kind of series: Inhibition of TLR2 in human HEK293 cells stably transfected with TLR2 assessed as decrease in GSK3-beta phosphorylation level at 10 uM treated for 24 hrs measured after serum deprivation by Western blotting. The format is cell-based. The method in brief:
(§3)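 Cells given 0, 10 or 100 uM for 24 h before 0, 12 or 24 h serum deprivation; HEK293 and TLR2/HEK293 lines cultured in RPMI-1640 plus 10% heat-inactivated FBS. Harvested cells lysed in RIPA buffer, 12% SDS-PAGE, nitrocellulose transfer, immunoblotted for phospho-GSK3beta and total GSK3beta, ECL read-out; mean ± SEM, three independent experiments.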

Another series deals with Albumin (Homo sapiens, UniProt P02768). Kind of series: Binding affinity to human serum albumin. The format is ADME. Particulars: isolated protein.
Sequence of Albumin (P02768 whole entry): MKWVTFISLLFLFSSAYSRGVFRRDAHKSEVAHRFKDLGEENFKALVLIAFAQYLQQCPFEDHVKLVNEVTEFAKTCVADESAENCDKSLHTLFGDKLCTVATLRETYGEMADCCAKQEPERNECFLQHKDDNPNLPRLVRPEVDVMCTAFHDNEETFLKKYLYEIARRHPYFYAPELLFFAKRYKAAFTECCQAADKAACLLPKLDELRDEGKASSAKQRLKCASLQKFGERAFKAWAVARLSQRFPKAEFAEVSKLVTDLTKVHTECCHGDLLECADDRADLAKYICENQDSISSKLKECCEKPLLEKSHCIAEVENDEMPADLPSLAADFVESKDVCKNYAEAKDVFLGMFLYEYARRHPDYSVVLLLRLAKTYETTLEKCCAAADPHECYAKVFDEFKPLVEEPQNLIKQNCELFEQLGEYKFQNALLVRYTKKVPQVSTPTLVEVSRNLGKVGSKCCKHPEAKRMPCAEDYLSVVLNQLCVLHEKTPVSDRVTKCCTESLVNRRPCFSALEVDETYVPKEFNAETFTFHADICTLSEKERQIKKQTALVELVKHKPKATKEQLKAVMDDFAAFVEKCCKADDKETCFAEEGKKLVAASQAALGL
Series [5] concerns the target Toll-like receptor 2 (Homo sapiens) (UniProt O60603). The series is described as follows: Inhibition of TLR2-mediated apoptosis in human HEK293 cells stably transfected with TLR2 at 100 uM treated for 24 hrs measured after 24 hrs of serum deprivation by TUNEL assay. The format is cell-based. The method in brief:
as §2

Series [6] shares this target. The series is described as follows: Inhibition of TLR2-mediated apoptosis in human HEK293 cells at 100 uM treated for 24 hrs measured after 12 hrs of serum deprivation by TUNEL assay. The format is cell-based. The method in brief:
as §2

Series [7] shares this target. The series is described as follows: Inhibition of TLR2 in human HEK293 cells stably transfected with TLR2 assessed as decrease in Akt phosphorylation level at Ser473 at 10 uM treated for 24 hrs measured after serum deprivation by Western blotting. The format is cell-based. The method in brief: (§4)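 Parental HEK293 or TLR2/HEK293 cells (RPMI-1640, 10% heat-inactivated FBS, 37 °C, 5% CO2) exposed to 0, 10 or 100 uM for 24 h, then serum-deprived 0, 12 or 24 h. RIPA lysates of equal cell numbers run on 12% SDS-PAGE; phospho-Akt (Ser473) and total Akt probed by Western blot, milk block, primary antibody overnight at 4 °C.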

Series [8] shares this target. Kind of series: Inhibition of TLR2 in human HEK293 cells assessed as decrease in GSK3-beta phosphorylation level at 100 uM treated for 24 hrs measured after serum deprivation by Western blotting. The format is cell-based. The method in brief:
as §3

For series [9] the target is unchanged. Kind of series: Inhibition of TLR2 in human HEK293 cells assessed as decrease in GSK3-beta phosphorylation level at 10 uM treated for 24 hrs measured after serum deprivation by Western blotting. The format is cell-based. The method in brief:
as §3

The subject of series [10] is HEK293. Kind of series: Inhibition of TLR2 expression in human HEK293 cells stably transfected with TLR2 at 100 uM treated for 24 hrs measured after serum deprivation by Western blotting. The format is functional, cell-based. The method in brief:
as §1

In series [11] the test system is HEK293. Kind of series: Inhibition of TLR2 expression in human HEK293 cells at 10 uM treated for 24 hrs measured after serum deprivation by Western blotting. The format is functional, cell-based. The method in brief: as §1
Series [12] addresses Toll-like receptor 2 (Homo sapiens) (UniProt O60603). Kind of series: Inhibition of TLR2-mediated apoptosis in human HEK293 cells at 100 uM treated for 24 hrs measured after 24 hrs of serum deprivation by TUNEL assay. The format is cell-based. The method in brief:
as §2

For series [13] the target is unchanged. The series is described as follows: Inhibition of TLR2 in human HEK293 cells stably transfected with TLR2 assessed as decrease in Akt phosphorylation level at Ser473 at 100 uM treated for 24 hrs measured after serum deprivation by Western blotting. The format is cell-based. In outline:
as §4

The target is the same in series [14]. Kind of series: Inhibition of TLR2 in human HEK293 cells assessed as decrease in Akt phosphorylation level at Ser473 at 100 uM treated for 24 hrs measured after serum deprivation by Western blotting. The format is cell-based. In outline:
as §4

For series [15] the target is unchanged. The series is described as follows: Inhibition of TLR2 in human HEK293 cells stably transfected with TLR2 assessed as decrease in GSK3-beta phosphorylation level at 100 uM treated for 24 hrs measured after serum deprivation by Western blotting. The format is cell-based. In outline: as §3
For series [16], the system named is HEK293. The series is described as follows: Inhibition of TLR2 expression in human HEK293 cells at 100 uM treated for 24 hrs measured after serum deprivation by Western blotting. The format is functional, cell-based. The method in brief:
as §1

Series [17] concerns the target Toll-like receptor 2 (Homo sapiens) (UniProt O60603). The series is described as follows: Inhibition of TLR2 in human HEK293 cells assessed as decrease in Akt phosphorylation level at Ser473 at 10 uM treated for 24 hrs measured after serum deprivation by Western blotting. The format is cell-based. The method in brief: as §4

Activity calls are given as the source filed them. The calls are words filed in the database; no cut-off is given here.

Sequence of Toll-like receptor 2 (Homo sapiens) (O60603 whole entry, the tested form may be a part): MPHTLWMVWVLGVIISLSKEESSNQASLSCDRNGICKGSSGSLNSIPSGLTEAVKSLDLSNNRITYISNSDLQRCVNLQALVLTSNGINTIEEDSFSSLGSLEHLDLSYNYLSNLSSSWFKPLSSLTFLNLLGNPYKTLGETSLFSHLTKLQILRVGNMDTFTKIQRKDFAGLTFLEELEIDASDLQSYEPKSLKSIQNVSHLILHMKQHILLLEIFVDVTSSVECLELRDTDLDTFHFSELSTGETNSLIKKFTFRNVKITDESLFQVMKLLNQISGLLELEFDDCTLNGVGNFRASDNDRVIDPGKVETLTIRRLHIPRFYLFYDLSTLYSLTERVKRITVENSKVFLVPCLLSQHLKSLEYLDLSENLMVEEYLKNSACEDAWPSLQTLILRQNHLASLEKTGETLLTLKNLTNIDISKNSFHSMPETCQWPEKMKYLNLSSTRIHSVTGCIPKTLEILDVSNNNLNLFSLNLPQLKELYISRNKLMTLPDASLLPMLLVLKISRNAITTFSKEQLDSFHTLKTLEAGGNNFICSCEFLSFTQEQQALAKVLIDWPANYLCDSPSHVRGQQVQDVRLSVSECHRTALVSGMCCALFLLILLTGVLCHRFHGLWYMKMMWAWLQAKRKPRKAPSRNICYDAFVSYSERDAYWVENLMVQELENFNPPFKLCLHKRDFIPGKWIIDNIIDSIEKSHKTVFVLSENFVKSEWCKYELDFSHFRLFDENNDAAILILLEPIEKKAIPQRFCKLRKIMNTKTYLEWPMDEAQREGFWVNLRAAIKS

One may read the inhibition as the percentage by which the read-out fell short of the control. For the compound `O=C(O)CCCCCOc1ccc(/C=C/c2cc(O)cc(O)c2)cc1` [RESVERATROL HEXANOIC ACID], the inhibition entry with HEK293 [1], with HEK293 [10], in the series on HEK293 [11] and in the series with HEK293 [16] was “Active” each time. In addition, the inhibition was found to be 20% in series [2], 49% in series [5], 11% in [6] and 25% in series [12]. For the same compound, the solubility entry in series [3] is given as “Soluble”. The outcome in series [4], in series [7], in series [13] and in [15] was Active. In addition, the “fold change (FC)” value on Albumin is on record as 40. Besides, the outcome in series [8], in series [9], in series [14] and in series [17] was inactive.
Consider `O=C(O)COc1ccc(/C=C/c2cc(O)cc(O)c2)cc1`, for which the inhibition result in the series with HEK293 [1], in the series on HEK293 [10], in the series on HEK293 [11] and in the series with HEK293 [16] was “inactive” in each case.
